Measurements published in the array DNA melting data of Ke et al. (doi:10.1101/2024.01.08.574731).

Experiments:
[1] = melting temperature; fluorescence melt of hairpins on a sequencing array, two-state fit, raised by 9.35 °C to match UV melts; conditions: sodium 0.088 M
Procedure, shortened: (§1)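 On a sequenced MiSeq flow cell, library hairpins with annealed Cy3 and quencher oligos were imaged for Cy3 fluorescence in 2.5 °C steps up to 60 °C, in 50 mM Na-HEPES pH 8.0, 25 mM NaCl. Normalisation used pre-quench Cy3 and control constructs. Bootstrapped two-state fits gave melting temperature and folding enthalpy, combined by inverse variance across four replicates and with fitted temperatures raised by 9.35 °C to match UV melts.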

[2] = folding enthalpy; higher = less favourable; fluorescence melt of hairpins on a sequencing array, two-state fit; conditions: sodium 0.088 M
Procedure, shortened: as §1

Sequence	Tm [1]	folding enthalpy [2]
GTAGTCACGAAAGTGTAC (((..(((....))))))	30.5 °C	-12 kcal/mol
GCCAACGAAAGTTCTGGC ((((((....)))..)))	38 °C	-24.9 kcal/mol
GTTGTTGGAAACGACAAC (((((.(....).)))))	48.4 °C	-8.7 kcal/mol
GCCGTCGAAAGACCAGGC ((((((....)))..)))	48.9 °C	-17.5 kcal/mol
GTCGGCCCGAAAGGGGAC (((..(((....))))))	43.3 °C	-12.6 kcal/mol
GATGTGGGAAACCACATC (((((((....)))))))	60.9 °C	-42.1 kcal/mol
GCGGAAACCGC ((((...))))	52.9 °C	-23 kcal/mol
GCTATGCGAAAGCACTGC ((..(((....)))..))	36.3 °C	-15.3 kcal/mol
GTTCGCGAAAGCGGGAAC ((((((....)))..)))	40.7 °C	-11.8 kcal/mol
GCACTCCGAAAGGATGC (((.(((....))))))	51.7 °C	-29.4 kcal/mol
GTAATACGAAAGTAGTAC (((.(((....))).)))	42.5 °C	-34.5 kcal/mol
GACCAGCCGAAAGGCGTC (((..(((....))))))	34.5 °C	-7.85 kcal/mol
GAAGCACGAAAGTGTTTC (((.(((....))).)))	51.1 °C	-35.2 kcal/mol
GGATGCGGAAACGTATCC ((((.((....)).))))	52.6 °C	-46.7 kcal/mol
GCGATCTATCGC ((((....))))	55.5 °C	-31 kcal/mol
GCGCCGCGAAAGCTGAGC ((.(.((....)).).))	57.5 °C	-20 kcal/mol
GCATCGCGAAAGCCAAGC ((.(.((....)).).))	27.5 °C	-9.2 kcal/mol
GGGCCCGAAAGGGCTCCC ((((((....)))..)))	59.7 °C	-9.89 kcal/mol
GGCTGAGAAATCAGCC ((((((....))))))	65.7 °C	-34.3 kcal/mol
GAGTGACGAAAGTCCCTC (((.(((....))).)))	45.1 °C	-24.4 kcal/mol
GATCTACGACTAGATC ((((((....))))))	35 °C	-32.1 kcal/mol
GCAGTTCGAAAGAATTGC (((.(((....))).)))	52.6 °C	-38.5 kcal/mol
GAACACGAAAGTGTCTTC ((((((....)))..)))	52.8 °C	-24.3 kcal/mol

Sequence	Tm [1]	folding enthalpy [2]
GCAAGGGGAAACCCCTGC (((.(((....))).)))	51.1 °C	-27.4 kcal/mol
GGTGTTGCGAAAGCAACC (((..(((....))))))	49.5 °C	-8.2 kcal/mol
GAAACGGGAAACTGTTTC (((((.(....).)))))	44.9 °C	-27.5 kcal/mol
GCTTCCGGAAACGGAGGC ((.((((....)))).))	54.6 °C	-36.4 kcal/mol
GAGGCTGGAAACAGTCTC (((.(((....))).)))	52.6 °C	-35.8 kcal/mol
GTGATGGGAAACTATCAC (((((.(....).)))))	45.6 °C	-32.2 kcal/mol
GTATGGGGAAACCCATAC (((((((....)))))))	59 °C	-33.5 kcal/mol
GCTGACGAAAGTCTCAGC ((((((....)))..)))	40.9 °C	-20.9 kcal/mol
GATCGACCCTCGATC ((((((...))))))	51.7 °C	-39.1 kcal/mol
GCTCCCGAAAGGGGTAGC ((((((....)))..)))	48.7 °C	-18.1 kcal/mol
GATCCGTGCTCGGATC ((((((....))))))	59.7 °C	-43.9 kcal/mol
GATCGGACGGCCGATC ((((((....))))))	59.3 °C	-45.5 kcal/mol
GGCGTCCGAAAGGAGCC (((.(((....))))))	59.5 °C	-25.9 kcal/mol
GGCAGATCGAAAGATGCC (((..(((....))))))	49.4 °C	-26.8 kcal/mol
GACCCTGGAAACGGGGTC (((((.(....).)))))	57.6 °C	-40.3 kcal/mol
GCGAGGCGAAAGCCGGGC ((..(((....)))..))	65.7 °C	-20.8 kcal/mol
GATCTCAATGGAGATC ((((((....))))))	51.5 °C	-40.6 kcal/mol
GATCCTTTGCAGGATC ((((((....))))))	52 °C	-30.6 kcal/mol
GAAGGCACGAAAGTGTTC (((..(((....))))))	24.6 °C	-9.46 kcal/mol
GTAGGTCCGAAAGGATAC (((..(((....))))))	28.8 °C	-12.1 kcal/mol
GCAGTCGAAAGACGTGC ((((((....))).)))	51.8 °C	-17.4 kcal/mol
GCAATAGGAAACCATTGC (((((.(....).)))))	39.2 °C	-28 kcal/mol
GGGTAACGAAAGTTCCC (((.(((....))))))	50.1 °C	-24.4 kcal/mol
